97 compounds from ChEMBL document CHEMBL4513216, “Probing the Open Global Health Chemical Diversity Library for Multistage-Active Starting Points for Next-Generation Antimalarials” (ACS Infect Dis, 2020) can be followed below.

The nature of the series: Toxicity liver stage against HepG2, at 10uM. It is filed as cell-based. On the set-up: test concentration 10 uM, cell line HepG2-A16-CD81EGFP. The settings on record: human, HepG2-A16-CD81EGFP cells; read-out: INHIBITION
In outline:
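Uninfected HepG2-A16-CD81EGFP cells, 3 × 10^3 per well, 1536-well, plated on prespotted compound at 10 μM final, parasite-free screening media added to match infected plates; puromycin 10 μM positive, DMSO 0.5% negative; run in parallel with 48 h PbLuc assay at 37 °C, 5% CO2; viability by CellTiter-Glo luminescence, normalized to controls.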

Structures are written as SMILES.

In the case of `CN(C)C(=O)CNC(CC(F)(F)F)c1ccc(F)cc1` (configuration not stated), the cytotoxicity at 10 µM was -3.08%.

On to `Cn1cc(C(=O)CC2CCCN2C(=O)c2cncc3ccccc23)cn1` (configuration not stated), for which the cytotoxicity at 10 µM worked out at 4.11%.

On to `Cc1nc(NS(=O)(=O)c2ccc(C)c(Br)c2)no1`, for which the cytotoxicity at 10 µM stood at 11.2%.

As to `Cc1ccc(NC(=O)Nc2c[nH]c(=O)[nH]c2=O)c(C)c1`, the cytotoxicity at 10 µM was determined as 18.2%.

On to `CN1CCN(C(=O)CC2CCN(CCc3ccccn3)CC2)CC1`, for which the cytotoxicity at 10 µM was -2.89%.

`Cc1cnn(CC2CN(Cc3nc(C)c(C)o3)CCO2)c1` (configuration not stated): the cytotoxicity at 10 µM was -3.88%.

`CC(C)CNC(=O)Nc1cccc(CN2CCOC2=O)c1`: the cytotoxicity at 10 µM is -1.1%.

As to `COc1ccc(CN(Cc2cnc(N)nc2)CC2CCCO2)c(OC)c1` (configuration not stated), the cytotoxicity at 10 µM is -0.438%.

Turning to `CNC(=O)c1cn[nH]c1C1CCN(Cc2ccccc2F)C1` (configuration not stated), the cytotoxicity at 10 µM is -30.8%.

As to `CC(C)N1CCC(Nc2ccn(Cc3ccccn3)n2)C1=O` (configuration not stated), the cytotoxicity at 10 µM was -2.43%.

In the case of `CCN(CC)C(=O)N1CCN(C2=NCC(C)S2)CC1` (configuration not stated), the cytotoxicity at 10 µM is -148%.

As for `O=S1(=O)COCCN1CCOc1ccccc1`, the cytotoxicity at 10 µM is 5.1%.

`COC(C(=O)N1CCN(c2cccc(Cl)c2)C(=O)C1)c1ccccc1` (configuration not stated): the cytotoxicity at 10 µM is -9.09%.

Take `Cc1nc(C)n(CC2CCCCN2CCOc2cccc(C#N)c2)n1` (configuration not stated): the cytotoxicity at 10 µM was -10%.

For the compound `CN(C(=O)c1ccon1)[C@@H]1CCC[C@@H](Oc2ccccc2)[C@@H]1O`, the cytotoxicity at 10 µM was -17.5%.

`Cc1cc(C(F)F)nn1C(C)C(=O)NCc1ncc[nH]1` (configuration not stated): the cytotoxicity at 10 µM was determined as 5.46%.

For `CNC(=O)CN1CCO[C@H]2CN(C(=O)C3CC3)C[C@H]21`, the cytotoxicity at 10 µM amounted to 7.52%.

Take `COc1ccc(C2CCCN2C(=O)Nc2ccc(OC)nc2)cc1` (configuration not stated): the cytotoxicity at 10 µM came to 2.58%.

In the case of `O=C(NCc1cccnc1)Nc1cc(C(F)(F)F)c[nH]c1=O`, the cytotoxicity at 10 µM is -1.78%.

Take `COCC(=O)Nc1ccc(N2CCC(OC)CC2)c(C(F)(F)F)c1`: the cytotoxicity at 10 µM is -0.0399%.

With `Cn1ccc(CN2CCC(CC(=O)N3CCCC3)CC2)cc1=O`, the cytotoxicity at 10 µM is -12.6%.

For `COc1cc2[nH]c(=O)c(CN3CCCC(CO)C3)cc2c(OC)c1OC` (configuration not stated), the cytotoxicity at 10 µM was -11.7%.

Take `O=S(=O)(NC1CCCOC1)c1ccc(C(F)(F)F)nc1` (configuration not stated): the cytotoxicity at 10 µM was -1.38%.

In the case of `COCCNC(=O)Nc1ccc(-c2nc(C(C)C)no2)cc1`, the cytotoxicity at 10 µM is 0.0793%.

Regarding `O=C(NCCC1CCCCO1)c1coc(COc2ccc(F)cc2)n1` (configuration not stated), the cytotoxicity at 10 µM stood at 1.1%.

On to `Clc1snnc1CN1CCCC(Cn2cncn2)C1` (configuration not stated), for which the cytotoxicity at 10 µM is -7.67%.

On to `CC(C)c1cc(C(=O)NCCN2CCCS2(=O)=O)n[nH]1`, for which the cytotoxicity at 10 µM was -9.91%.

In the case of `CCC(=O)N1CCC2(CC1)CC(CC(N)=O)c1ccc(F)cc12` (configuration not stated), the cytotoxicity at 10 µM was determined as 11.8%.

As for `CC(c1nnc(-c2cccs2)o1)N1CCn2c(nnc2C2CC2)C1` (configuration not stated), the cytotoxicity at 10 µM came out at 17.7%.

As to `Cn1ncc(NC(=O)c2noc3c2CCCC3)c1C(N)=O`, the cytotoxicity at 10 µM worked out at 5.8%.

As for `COCCOc1ccc(CNc2nc3ccccc3nc2N)cn1`, the cytotoxicity at 10 µM was found to be 33.9%.

`Cc1ccc(N2CCC(C(O)c3cccs3)CC2)nn1` (configuration not stated): the cytotoxicity at 10 µM is -49.1%.

In the case of `CCc1nnc(CN(C)CC2CCCCC2)o1`, the cytotoxicity at 10 µM worked out at 0.897%.

As for `COCCn1cnc2ccc(NC(=O)CCCn3cccn3)cc2c1=O`, the cytotoxicity at 10 µM was determined as 6.43%.

Consider `c1cc(C2CC2)n2cnc(C3CN(Cc4ccncc4)CCO3)c2c1` (configuration not stated), for which the cytotoxicity at 10 µM came out at 6.59%.

As to `CCOc1cccc2c1OCC(C(=O)NS(=O)(=O)c1ccc(Br)s1)=C2`, the cytotoxicity at 10 µM was -11.6%.

For `CCN(CC)C(=O)c1ccc(-n2ncc(C#N)c2N)cc1`, the cytotoxicity at 10 µM worked out at 0.796%.

On to `CC(C)c1ncc(CN2CCC(CO)C2)cn1` (configuration not stated), for which the cytotoxicity at 10 µM is -25.8%.

As for `COc1ccc(CN(C)CC2(O)CCN(C(=O)c3cccn3C)C2)cc1` (configuration not stated), the cytotoxicity at 10 µM is 5.4%.

As for `COC1CCN(C(=O)Cc2csc(-c3ccc(F)cc3)n2)CC1`, the cytotoxicity at 10 µM is -6.16%.

In the case of `CCNc1cc2c(nn1)CCN(C(=O)C(C)c1c(C)noc1C)C2` (configuration not stated), the cytotoxicity at 10 µM was -4.05%.

In the case of `C[C@@H]1CN(c2nc(N)nc3c2CCC3)CC[C@@]1(O)C1CCC1`, the cytotoxicity at 10 µM was found to be 36.9%.

For the compound `Cc1nc(C)n(CC2CCCN2Cc2nc(-c3cccs3)no2)n1` (configuration not stated), the cytotoxicity at 10 µM was -4.02%.

Turning to `COc1nn(C)c2c1CCCN(S(=O)(=O)c1ccccc1F)C2`, the cytotoxicity at 10 µM was -109%.

`CC(NC(N)=O)C(=O)NCc1ccnc(Oc2ccc(F)cc2)c1` (configuration not stated): the cytotoxicity at 10 µM worked out at 8.26%.

On to `Cc1cc(CN2CCC(CNS(=O)(=O)c3c(C)noc3C)CC2)c(C)o1`, for which the cytotoxicity at 10 µM stood at 5.81%.

Regarding `CCCn1ccc(C(=O)N2CCC(C)CC2)n1`, the cytotoxicity at 10 µM is -7.01%.

As to `CCc1c(C)nn2c(O)cc(C3CCN(C(=O)c4ccn(C)n4)C3)nc12` (configuration not stated), the cytotoxicity at 10 µM was 7.92%.

In the case of `CCn1cc(CNc2ccc(N(C)CCOC)cn2)cn1`, the cytotoxicity at 10 µM was -8.16%.

Take `Cc1nc(C)c(CC(=O)NCc2cccnc2OC2CCCC2)c(=O)[nH]1`: the cytotoxicity at 10 µM is -5.87%.

On to `Cn1ccnc1CN1CCN2C[C@H](Oc3ccccc3)C[C@H]2C1`, for which the cytotoxicity at 10 µM was 7.14%.

Turning to `CCN1CCCN(C(=O)c2cnc(OC(C)C)c(Cl)c2)CC1`, the cytotoxicity at 10 µM was -14.4%.

`CCC(O)CN1CCN(C(=O)Cc2ccc(C)nc2)CC1` (configuration not stated): the cytotoxicity at 10 µM was -9.24%.

Consider `Cc1nc(CN2CCCC(CCc3ccc(F)cc3F)C2)c[nH]1` (configuration not stated), for which the cytotoxicity at 10 µM is -9.67%.

As for `CC(NC(=O)NCCCN1CCCC1=O)c1ccc(Cl)s1` (configuration not stated), the cytotoxicity at 10 µM is -8.28%.

Turning to `Cn1cc(CN2CC[C@H]3O[C@H](C(=O)NC4CC4)CC[C@H]32)c2ccccc21`, the cytotoxicity at 10 µM worked out at 8.82%.

`Cc1nn(CC(=O)N2CCN(Cc3cnn(C)c3C)CC2)cc1Cl`: the cytotoxicity at 10 µM is -3.22%.

Regarding `Cc1cc(C)c2c(NCc3nncn3C3CCCCC3)ncnc2n1`, the cytotoxicity at 10 µM is -0.404%.

As for `Cc1ccc(Cn2nc(C)c3c(C(=O)O)c(Cl)c(C4CC4)nc32)cc1`, the cytotoxicity at 10 µM was found to be 6.75%.

With `Cc1cncc(C2CCCN(Cc3cccn3C)C2)n1` (configuration not stated), the cytotoxicity at 10 µM came out at 8.25%.

For the compound `CN(C)CCO[C@H]1C[C@@H](O)C12CCN(c1cnccn1)CC2`, the cytotoxicity at 10 µM was found to be 3.79%.

As to `COCCCn1ccc(NS(=O)(=O)c2cc(C)c(F)cc2F)n1`, the cytotoxicity at 10 µM worked out at 20.1%.

`COc1cc2c(cc1-c1nc3c(cnn3C)[nH]1)OCO2`: the cytotoxicity at 10 µM is -8.9%.

As for `COc1ccccc1CC(=O)NCc1ccnc(NC2CC2)c1`, the cytotoxicity at 10 µM was -4.06%.

Turning to `CCCOc1cc(C)c2c(c1C)C[C@H]([C@H](C)C(=O)O)CC2`, the cytotoxicity at 10 µM is -4.19%.

For `CN1CCOC(C(=O)N2CCC3(CCCCC3)C2)C1` (configuration not stated), the cytotoxicity at 10 µM was 5.41%.

As for `O=C(c1cccc(Cl)c1)N1CC[C@H]2[C@H]1CCN2CC1CC1`, the cytotoxicity at 10 µM is -75%.

As to `CN(C)Cc1cnc2n1CCN(C(=O)Cc1cccc(F)c1)CC2`, the cytotoxicity at 10 µM is -11.7%.

Take `CC(C)NS(=O)(=O)c1ccccc1CNCc1cccc(O)c1`: the cytotoxicity at 10 µM is -7.19%.

Turning to `CCC[C@@H]1CN(Cc2nnc(-c3cccnc3)o2)C[C@H]1NC(C)=O`, the cytotoxicity at 10 µM was -4.89%.

For the compound `COc1cccc(CN(C)c2ncc(C(N)=O)cc2Cl)c1`, the cytotoxicity at 10 µM amounted to 2.53%.

Turning to `CCN(C(=O)CCCOc1ccccc1F)c1ccncc1`, the cytotoxicity at 10 µM was -5.69%.

`CC(C#N)CSc1ccccc1NCC(=O)NC(=O)NC(C)(C)C` (configuration not stated): the cytotoxicity at 10 µM amounted to 11.7%.

`Cc1nn(CCCNC(=O)C2CCN(S(C)(=O)=O)CC2)c(Cl)c1Cl`: the cytotoxicity at 10 µM is -11.3%.

As to `CCNC(=O)[C@@H]1C[C@@H](NC(=O)c2cnc[nH]c2=O)CN1Cc1ccsc1`, the cytotoxicity at 10 µM is -6.94%.

Consider `CCn1cnnc1CNC(=O)c1cc(Cl)c(I)cc1OC`, for which the cytotoxicity at 10 µM was -14.4%.

With `O=C(NC1CCCN(c2ccc(OC(F)F)cc2)C1)c1cc[nH]n1` (configuration not stated), the cytotoxicity at 10 µM worked out at 3.65%.

`COCCN(Cc1cnn(C)c1)Cc1ccc(C)o1`: the cytotoxicity at 10 µM was -0.0972%.

Take `O=S(=O)(c1ccccc1)N1C2CCC(O)(CC2)C1CN1CCOCC1` (configuration not stated): the cytotoxicity at 10 µM was -4.65%.

Take `COc1ccccc1NC(=O)NC(C)c1nc[nH]n1` (configuration not stated): the cytotoxicity at 10 µM came to 2.8%.

On to `Cc1ncsc1C(=O)N(C)Cc1cccc(Cl)c1`, for which the cytotoxicity at 10 µM is -1.27%.

On to `O=C(c1ccc2c(c1)CCO2)N1CCN(c2cnccn2)CC1`, for which the cytotoxicity at 10 µM is -14.4%.

Consider `O=S(=O)(C1CC1)N1C[C@H](Oc2ccccn2)[C@H]2OCCC[C@H]21`, for which the cytotoxicity at 10 µM was -3.7%.

For `CC1CN(CC(=O)Nc2nncs2)CCN1c1nccs1` (configuration not stated), the cytotoxicity at 10 µM was -15.7%.

For `Cc1ccsc1C(=O)N1CCCC(c2[nH]ncc2S(C)(=O)=O)C1` (configuration not stated), the cytotoxicity at 10 µM was -5.39%.

Take `CC1CCCCN1C1CN(C(=O)c2sccc2S(N)(=O)=O)C1` (configuration not stated): the cytotoxicity at 10 µM was -1.45%.

For the compound `COc1ccc(-c2nnc(C(C)N3CCC4(CC3)OCCO4)o2)cc1` (configuration not stated), the cytotoxicity at 10 µM came to 12.5%.

Turning to `CCn1cnnc1CCNC(=O)c1ccc(Br)cc1F`, the cytotoxicity at 10 µM was -29.7%.

On to `Cc1nnc2n1CCN(Cc1c(Cl)ccc3cccnc13)C2`, for which the cytotoxicity at 10 µM is 8.25%.

Turning to `COC(=O)c1cc(NS(=O)(=O)c2cn(C)cn2)c(F)cc1F`, the cytotoxicity at 10 µM was 14.8%.

`COc1ccc(C(C)Nc2ncc(C(N)=O)cc2Cl)c(OC)c1` (configuration not stated): the cytotoxicity at 10 µM was determined as 19.1%.

`CCCSCC(=O)N1CCN(c2ccc(OC)cc2)CC1C` (configuration not stated): the cytotoxicity at 10 µM is -166%.

In the case of `NC(=O)N1C[C@H](NC(=O)c2cscn2)[C@@H]2OCCC[C@@H]21`, the cytotoxicity at 10 µM was -99%.

Take `COc1cccc(CN2CC(O)CN(C(=O)C3CC3)CC2=O)c1OC` (configuration not stated): the cytotoxicity at 10 µM was -11.3%.

For `Cc1ccn2ncc(C(=O)N3CCCC(n4ccnc4C)C3)c2n1` (configuration not stated), the cytotoxicity at 10 µM is -13.6%.

Consider `O=S1(=O)c2ccccc2OCC2(CCN(CCO)CC2)CN1CC1CC1`, for which the cytotoxicity at 10 µM was 0.864%.

In the case of `Cc1cc(NC(=O)c2ccc(CN3CC[C@H](O)C3)cc2)ccc1F`, the cytotoxicity at 10 µM worked out at 4.5%.
